The source of these data is ChEMBL document CHEMBL4229344 (Eur J Med Chem, 2018).

For assay [1], the target named is Vascular endothelial growth factor receptor 2 (Homo sapiens) (UniProt P35968).
For assay [2], the target named is Ephrin type-B receptor 3 (Homo sapiens) (UniProt P54753). Nature of the assay: Binding affinity to wild-type human partial length EPHB3 (Q599 to T928 residues) expressed in bacterial expression system assessed as residual binding level at 1 uM by Kinomescan method relative to control. An outline of the steps:
(§1)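 Kinome-wide competition binding screen against a panel of 468 purified kinases/mutants, with the test compound at a single concentration of 1 μM. Read-out is the relative binding activity of each kinase in the presence of compound.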

In assay [3] the target is Casein kinase I isoform gamma-2 (Homo sapiens) (UniProt P78368). Nature of the assay: Binding affinity to wild-type human full length CSNK1G2 (M1 to K415 residues) expressed in bacterial expression system assessed as residual binding level at 1 uM by Kinomescan method relative to control. An outline of the steps:
(§2)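 Single-concentration (1 μM) competition-binding screen run by KINOMEscan against a panel of 468 purified kinases and mutants. The read-out is the relative binding activity of the test compound to each kinase.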

The target of assay [4] is Cyclin-dependent kinase 2 homolog (Plasmodium falciparum (isolate 3D7)) (UniProt P61075). The assay is described as follows: Binding affinity to wild-type Plasmodium falciparum 3D7 full length PK5 (M1 to N288 residues) expressed in mammalian expression system assessed as residual binding level at 1 uM by Kinomescan method relative to control. An outline of the steps:
as §2

The target in assay [5] is Serine/threonine-protein kinase PAK 2 (Homo sapiens) (UniProt Q13177). The assay is described as follows: Binding affinity to wild-type human partial length PAK2 (P151 to R525 residues) expressed in bacterial expression system assessed as residual binding level at 1 uM by Kinomescan method relative to control. An outline of the steps:
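KINOMEscan competition binding against a panel of 468 purified kinases/mutants, compound tested at 1 μM; readout is relative binding activity versus control.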

Assay [6] has as its target Serine/threonine-protein kinase PAK 6 (Homo sapiens) (UniProt Q9NQU5). The assay is described as follows: Binding affinity to wild-type human partial length PAK6 (N298 to C681 residues) expressed in bacterial expression system assessed as residual binding level at 1 uM by Kinomescan method relative to control.
Assay [7] deals with Serine/threonine-protein kinase Nek4 (Homo sapiens) (UniProt P51957). Nature of the assay: Binding affinity to wild-type human full length NEK4 (M1 to F841 residues) expressed in mammalian expression system assessed as residual binding level at 1 uM by Kinomescan method relative to control. An outline of the steps:
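Single-concentration KINOMEscan (DiscoverX) binding screen at 1 μM against a panel of 468 purified kinases and mutants. The read-out is binding relative to control.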

Assay [8] deals with Transient receptor potential cation channel subfamily M member 6 (Homo sapiens) (UniProt Q9BX84). Nature of the assay: Binding affinity to wild-type human partial length TRPM6 (Q1723 to I1998 residues) expressed in mammalian expression system assessed as residual binding level at 1 uM by Kinomescan method relative to control.
Assay [9] addresses Serine/threonine-protein kinase MRCK gamma (Homo sapiens) (UniProt Q6DT37). Nature of the assay: Binding affinity to wild-type human partial length DMPK2 (S46 to S408 residues) expressed in bacterial expression system assessed as residual binding level at 1 uM by Kinomescan method relative to control.
In assay [10] the target is Epidermal growth factor receptor (Homo sapiens) (UniProt P00533). Nature of the assay: Binding affinity to human partial length EGFR L747-T751del/Sins mutant expressed in bacterial expression system assessed as residual binding level at 1 uM by Kinomescan method relative to control. In short, it runs like this:
(§3)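 Kinome-wide single-concentration binding screen (KINOMEscan) at 1 μM against a panel of 468 purified kinases and mutants. Read-out is relative binding of each kinase compared with control. Selectivity across the panel was summarised as an S(10) score.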

The test system of assay [11] is Mast/stem cell growth factor receptor Kit (Homo sapiens), P10721 [V559D,T670I]. Nature of the assay: Binding affinity to human partial length KIT V559D/T670I double mutant (Y545 to D952 residues) expressed in bacterial expression system assessed as residual binding level at 1 uM by Kinomescan method relative to control. In short, it runs like this:
as §3

Assay [12] addresses Ephrin type-A receptor 3 (Homo sapiens) (UniProt P29320). Nature of the assay: Binding affinity to wild-type human partial length EPHA3 (D604 to K889 residues) expressed in bacterial expression system assessed as residual binding level at 1 uM by Kinomescan method relative to control. In short, it runs like this: as §1
The target of assay [13] is Leukocyte tyrosine kinase receptor (Homo sapiens) (UniProt P29376). Nature of the assay: Binding affinity to wild-type human partial length LTK (P422 to S744 residues) expressed in bacterial expression system assessed as residual binding level at 1 uM by Kinomescan method relative to control. An outline of the steps:
as §1

Assay [14] concerns the target Mitogen-activated protein kinase kinase kinase 12 (DLK/MAP3K12) (Homo sapiens) (UniProt Q12852). The assay is described as follows: Binding affinity to wild-type human full length DLK (M1 to P859 residues) expressed in mammalian expression system assessed as residual binding level at 1 uM by Kinomescan method relative to control.
For assay [15], the target named is Ephrin type-A receptor 7 (Homo sapiens) (UniProt Q15375). Nature of the assay: Binding affinity to wild-type human partial length EPHA7 (Y608 to S912 residues) expressed in bacterial expression system assessed as residual binding level at 1 uM by Kinomescan method relative to control.
In assay [16] the target is 5'-AMP-activated protein kinase catalytic subunit alpha-1 (Homo sapiens) (UniProt Q13131). The assay is described as follows: Binding affinity to wild-type human partial length AMPK alpha1 (M1 to E306 residues) expressed in bacterial expression system assessed as residual binding level at 1 uM by Kinomescan method relative to control. An outline of the steps:
as §1

In assay [17] the target is Mitogen-activated protein kinase 4 (Homo sapiens) (UniProt P31152). The assay is described as follows: Binding affinity to wild-type human partial length ERK4 (M1 to L365 residues) expressed in bacterial expression system assessed as residual binding level at 1 uM by Kinomescan method relative to control. In short, it runs like this: as §1
Assay [18] has as its system Phosphatidylinositol 4,5-bisphosphate 3-kinase catalytic subunit alpha isoform (Homo sapiens), P42336 [H1047Y]. Nature of the assay: Binding affinity to human partial length PIK3CA H1047Y mutant (R108 to N1068 residues) expressed in mammalian expression system assessed as residual binding level at 1 uM by Kinomescan method relative to control. In short, it runs like this:
as §3

Assay [19] has as its target Microtubule-associated serine/threonine-protein kinase 1 (Homo sapiens) (UniProt Q9Y2H9). Nature of the assay: Binding affinity to wild-type human partial length MAST1 (S346 to V730 residues) expressed in mammalian expression system assessed as residual binding level at 1 uM by Kinomescan method relative to control.
Assay [20] concerns the target BDNF/NT-3 growth factors receptor (Homo sapiens) (UniProt Q16620). Nature of the assay: Binding affinity to wild-type human partial length TRKB (Q547 to G838 residues) expressed in mammalian expression system assessed as residual binding level at 1 uM by Kinomescan method relative to control.
Assay [21] has as its target AP2-associated protein kinase 1 (Homo sapiens) (UniProt Q2M2I8). Nature of the assay: Binding affinity to human wild-type AAK1 (G25 to L333 residues) expressed in bacterial expression system assessed as residual binding level at 1 uM by Kinomescan method relative to control. An outline of the steps: as §2

Sequence of Mitogen-activated protein kinase kinase kinase 12 (DLK/MAP3K12) (Homo sapiens) (Q12852 whole entry, looked up, the tested form may be a part): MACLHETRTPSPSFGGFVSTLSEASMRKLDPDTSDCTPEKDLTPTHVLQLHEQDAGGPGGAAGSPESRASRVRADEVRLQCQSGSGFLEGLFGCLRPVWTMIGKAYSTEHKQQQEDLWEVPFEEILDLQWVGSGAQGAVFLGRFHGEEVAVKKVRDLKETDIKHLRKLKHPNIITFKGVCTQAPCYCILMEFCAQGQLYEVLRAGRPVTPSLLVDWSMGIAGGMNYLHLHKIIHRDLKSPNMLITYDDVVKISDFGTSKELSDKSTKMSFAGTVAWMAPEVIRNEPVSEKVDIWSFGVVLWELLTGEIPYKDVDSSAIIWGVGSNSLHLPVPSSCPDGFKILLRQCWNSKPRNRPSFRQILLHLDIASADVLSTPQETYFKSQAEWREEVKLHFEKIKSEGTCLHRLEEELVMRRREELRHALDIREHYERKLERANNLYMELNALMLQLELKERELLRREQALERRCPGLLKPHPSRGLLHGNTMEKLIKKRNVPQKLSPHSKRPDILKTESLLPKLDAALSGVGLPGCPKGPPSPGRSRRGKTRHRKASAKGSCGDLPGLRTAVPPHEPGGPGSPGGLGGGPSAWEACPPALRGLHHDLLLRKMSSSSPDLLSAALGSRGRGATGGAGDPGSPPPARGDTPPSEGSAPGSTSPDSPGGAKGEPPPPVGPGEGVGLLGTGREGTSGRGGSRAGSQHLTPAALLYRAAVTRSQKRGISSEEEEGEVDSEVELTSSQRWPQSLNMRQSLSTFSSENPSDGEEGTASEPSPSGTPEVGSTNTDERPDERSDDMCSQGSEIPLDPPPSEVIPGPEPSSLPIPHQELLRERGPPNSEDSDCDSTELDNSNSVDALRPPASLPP
Sequence of Mitogen-activated protein kinase 4 (Homo sapiens) (P31152 whole entry, the tested form may be a part, canonical isoform): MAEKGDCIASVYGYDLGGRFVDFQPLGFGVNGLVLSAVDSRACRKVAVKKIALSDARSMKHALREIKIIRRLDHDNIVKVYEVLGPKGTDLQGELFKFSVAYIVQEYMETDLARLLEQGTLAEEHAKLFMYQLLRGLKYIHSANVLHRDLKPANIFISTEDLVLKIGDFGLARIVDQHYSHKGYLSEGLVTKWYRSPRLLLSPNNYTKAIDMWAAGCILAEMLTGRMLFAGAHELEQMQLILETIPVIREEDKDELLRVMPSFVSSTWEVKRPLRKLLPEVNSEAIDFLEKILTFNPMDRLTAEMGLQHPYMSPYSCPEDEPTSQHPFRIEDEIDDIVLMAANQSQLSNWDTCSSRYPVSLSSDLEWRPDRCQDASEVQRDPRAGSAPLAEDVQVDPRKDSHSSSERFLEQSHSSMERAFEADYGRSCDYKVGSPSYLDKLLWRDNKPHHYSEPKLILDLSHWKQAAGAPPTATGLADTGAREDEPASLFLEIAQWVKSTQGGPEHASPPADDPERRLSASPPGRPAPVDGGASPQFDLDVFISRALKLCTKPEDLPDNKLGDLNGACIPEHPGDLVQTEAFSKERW
Sequence of BDNF/NT-3 growth factors receptor (Homo sapiens) (Q16620 32-822 limits assumed): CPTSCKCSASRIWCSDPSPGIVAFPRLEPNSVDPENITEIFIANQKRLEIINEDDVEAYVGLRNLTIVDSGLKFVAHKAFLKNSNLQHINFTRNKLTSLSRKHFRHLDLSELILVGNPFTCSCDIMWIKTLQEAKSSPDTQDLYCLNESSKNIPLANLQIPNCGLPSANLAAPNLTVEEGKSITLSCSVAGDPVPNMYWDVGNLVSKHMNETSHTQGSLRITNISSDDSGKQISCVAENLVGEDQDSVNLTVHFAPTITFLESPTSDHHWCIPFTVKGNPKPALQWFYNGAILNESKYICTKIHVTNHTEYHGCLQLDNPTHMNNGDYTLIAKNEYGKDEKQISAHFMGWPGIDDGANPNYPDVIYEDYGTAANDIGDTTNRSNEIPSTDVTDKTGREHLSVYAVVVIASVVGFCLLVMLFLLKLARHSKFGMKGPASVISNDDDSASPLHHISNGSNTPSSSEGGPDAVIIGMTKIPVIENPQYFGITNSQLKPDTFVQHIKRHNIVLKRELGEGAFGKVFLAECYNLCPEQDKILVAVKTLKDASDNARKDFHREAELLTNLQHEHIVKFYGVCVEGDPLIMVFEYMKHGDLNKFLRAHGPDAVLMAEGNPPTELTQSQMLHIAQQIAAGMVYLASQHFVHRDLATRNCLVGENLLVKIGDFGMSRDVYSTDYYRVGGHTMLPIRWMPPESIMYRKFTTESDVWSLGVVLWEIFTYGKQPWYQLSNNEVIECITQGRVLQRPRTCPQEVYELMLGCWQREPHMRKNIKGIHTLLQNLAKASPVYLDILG
Sequence of Ephrin type-A receptor 7 (Homo sapiens) (Q15375 28-998 limits assumed): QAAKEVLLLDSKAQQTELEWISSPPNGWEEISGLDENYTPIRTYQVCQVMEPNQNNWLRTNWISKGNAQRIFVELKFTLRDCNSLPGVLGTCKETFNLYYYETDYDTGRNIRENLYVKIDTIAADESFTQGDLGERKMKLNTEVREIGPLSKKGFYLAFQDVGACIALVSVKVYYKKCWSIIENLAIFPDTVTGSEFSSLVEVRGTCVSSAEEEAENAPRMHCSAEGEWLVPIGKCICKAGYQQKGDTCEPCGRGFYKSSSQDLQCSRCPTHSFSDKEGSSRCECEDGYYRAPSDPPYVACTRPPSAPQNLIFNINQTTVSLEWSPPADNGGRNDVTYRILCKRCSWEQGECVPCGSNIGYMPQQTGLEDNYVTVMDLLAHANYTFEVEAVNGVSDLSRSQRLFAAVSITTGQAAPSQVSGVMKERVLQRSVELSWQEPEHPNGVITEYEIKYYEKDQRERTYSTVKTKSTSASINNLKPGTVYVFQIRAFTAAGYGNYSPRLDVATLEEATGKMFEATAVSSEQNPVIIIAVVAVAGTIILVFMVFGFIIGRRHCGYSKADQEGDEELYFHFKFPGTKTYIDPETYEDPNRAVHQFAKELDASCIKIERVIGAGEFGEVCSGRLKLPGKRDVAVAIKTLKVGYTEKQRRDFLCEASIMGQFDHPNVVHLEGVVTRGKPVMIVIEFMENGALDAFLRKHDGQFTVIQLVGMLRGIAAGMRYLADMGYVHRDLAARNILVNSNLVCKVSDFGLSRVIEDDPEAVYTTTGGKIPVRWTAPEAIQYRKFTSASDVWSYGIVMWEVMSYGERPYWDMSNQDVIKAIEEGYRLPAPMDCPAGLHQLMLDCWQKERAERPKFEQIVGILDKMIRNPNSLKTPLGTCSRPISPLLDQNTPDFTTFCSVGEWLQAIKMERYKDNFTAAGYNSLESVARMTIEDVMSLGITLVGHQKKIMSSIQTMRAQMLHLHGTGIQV
Sequence of Mast/stem cell growth factor receptor Kit (Homo sapiens), P10721 [V559D,T670I] (P10721 whole entry V559D/T670I, the tested form may be a part): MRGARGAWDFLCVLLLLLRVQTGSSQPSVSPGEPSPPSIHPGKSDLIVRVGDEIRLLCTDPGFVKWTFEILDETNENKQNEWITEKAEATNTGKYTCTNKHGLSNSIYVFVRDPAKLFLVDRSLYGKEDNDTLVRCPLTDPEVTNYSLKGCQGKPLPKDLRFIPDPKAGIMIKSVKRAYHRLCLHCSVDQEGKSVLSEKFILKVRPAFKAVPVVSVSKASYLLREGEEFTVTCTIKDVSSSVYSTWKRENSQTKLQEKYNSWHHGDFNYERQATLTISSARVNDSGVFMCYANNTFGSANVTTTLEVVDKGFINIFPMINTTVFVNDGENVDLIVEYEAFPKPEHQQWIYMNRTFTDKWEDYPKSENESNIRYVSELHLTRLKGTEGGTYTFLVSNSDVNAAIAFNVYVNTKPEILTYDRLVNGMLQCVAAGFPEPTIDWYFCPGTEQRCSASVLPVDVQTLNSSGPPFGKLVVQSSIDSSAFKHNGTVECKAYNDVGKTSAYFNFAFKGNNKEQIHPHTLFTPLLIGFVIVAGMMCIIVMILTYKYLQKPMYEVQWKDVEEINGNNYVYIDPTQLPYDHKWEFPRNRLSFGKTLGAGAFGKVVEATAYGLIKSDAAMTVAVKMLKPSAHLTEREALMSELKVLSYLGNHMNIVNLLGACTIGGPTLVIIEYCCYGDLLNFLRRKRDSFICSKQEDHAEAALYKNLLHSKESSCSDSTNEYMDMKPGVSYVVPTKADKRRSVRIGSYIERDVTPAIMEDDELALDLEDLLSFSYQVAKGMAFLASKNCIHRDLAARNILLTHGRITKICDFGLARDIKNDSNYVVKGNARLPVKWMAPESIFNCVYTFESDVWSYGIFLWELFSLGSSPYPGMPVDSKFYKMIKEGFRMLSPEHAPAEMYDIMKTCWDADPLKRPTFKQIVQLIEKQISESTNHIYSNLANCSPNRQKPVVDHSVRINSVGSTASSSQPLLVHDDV
Sequence of Serine/threonine-protein kinase PAK 2 (Homo sapiens) (Q13177 whole entry, the tested form may be a part): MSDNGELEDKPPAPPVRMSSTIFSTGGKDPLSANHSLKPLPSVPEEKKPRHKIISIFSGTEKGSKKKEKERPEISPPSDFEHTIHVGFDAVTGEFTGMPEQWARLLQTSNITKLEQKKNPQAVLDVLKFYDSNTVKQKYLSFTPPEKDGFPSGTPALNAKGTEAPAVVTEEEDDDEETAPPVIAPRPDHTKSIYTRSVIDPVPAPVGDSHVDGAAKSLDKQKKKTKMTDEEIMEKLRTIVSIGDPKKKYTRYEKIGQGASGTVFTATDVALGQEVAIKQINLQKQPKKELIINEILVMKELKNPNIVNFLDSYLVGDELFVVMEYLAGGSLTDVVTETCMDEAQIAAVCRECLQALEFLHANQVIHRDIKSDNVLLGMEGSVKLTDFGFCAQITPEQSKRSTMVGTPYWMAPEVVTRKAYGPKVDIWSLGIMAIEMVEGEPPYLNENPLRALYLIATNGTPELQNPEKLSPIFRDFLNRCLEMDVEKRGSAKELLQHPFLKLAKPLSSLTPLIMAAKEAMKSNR
Sequence of Cyclin-dependent kinase 2 homolog (Plasmodium falciparum (isolate 3D7)) (P61075 whole entry, the tested form may be a part): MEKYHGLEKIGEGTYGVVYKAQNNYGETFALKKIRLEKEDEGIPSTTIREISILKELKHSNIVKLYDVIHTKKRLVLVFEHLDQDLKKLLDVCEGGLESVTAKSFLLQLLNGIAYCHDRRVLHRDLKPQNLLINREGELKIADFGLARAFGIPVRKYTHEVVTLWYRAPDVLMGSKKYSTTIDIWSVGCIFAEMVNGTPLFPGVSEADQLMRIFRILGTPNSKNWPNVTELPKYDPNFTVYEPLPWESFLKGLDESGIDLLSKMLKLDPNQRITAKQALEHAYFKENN

As for `Cc1ccc(NC(=O)c2ccc(CN(CCN(C)C)C(=O)c3cccnc3)cc2)cc1Nc1nccc(-c2cccnc2)n1`, the GI50 in assay [1] was greater than 10 µM. The Activity in [2] was found to be 94%; in assay [3], 99%; in [4], 100%; in assay [5], 82%; in [6], 90%; in [7], 100%. In addition, the Activity was found to be 100% in [8]; 100% in assay [9]; 100% in [10]; 76% in [11]; 89% in [12]; 87% in assay [13]. The Activity in [14] came to 93%; in [15], 100%; in assay [16], 92%; in [17], 89%; in [18], 76%; in [19], 100%. Also, the Activity in assay [20] and in assay [21] was 100% throughout.

For orientation: GI50 means the concentration giving 50% growth inhibition. Low readings indicate more potent growth inhibition, high ones less potent growth inhibition.
